# Bioassay records (PubChem)
# Most compounds without a hit are left out; they make up all but 2.4% or so of the library.
# JMJD2C inh = inhibitors of human GASC-1 (JMJD2C) demethylase; GST-JMJD2C(1-420) H3K9me3 demethylation, DELFIA europium; inhibition, % at 2.35 µM; Q9H3R0; actives 0.069% (n = 330,000);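 active = more than half of a compound's replicate wells show inhibition beyond 50%, single wells judged on their own value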;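 also: signal counts dimethyl H3K9 product captured on neutravidin plate; 0% = median of DMSO wells and 100% = 0.3 times that DMSO median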
# HTRA1 inhibitor = blocks human HTRA1 serine peptidase | Q92743 | actives 0.5% (n = 340,000) | recombinant HTRA1, FP-rhodamine activity-based probe, fluorescence polarization | inhibition, % at 5.96 µM; in the data active = inhibition above about 36%;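 also: 0% = enzyme with DMSO and 100% = wells lacking enzyme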
# Target sequence (Q92743 whole entry, looked up): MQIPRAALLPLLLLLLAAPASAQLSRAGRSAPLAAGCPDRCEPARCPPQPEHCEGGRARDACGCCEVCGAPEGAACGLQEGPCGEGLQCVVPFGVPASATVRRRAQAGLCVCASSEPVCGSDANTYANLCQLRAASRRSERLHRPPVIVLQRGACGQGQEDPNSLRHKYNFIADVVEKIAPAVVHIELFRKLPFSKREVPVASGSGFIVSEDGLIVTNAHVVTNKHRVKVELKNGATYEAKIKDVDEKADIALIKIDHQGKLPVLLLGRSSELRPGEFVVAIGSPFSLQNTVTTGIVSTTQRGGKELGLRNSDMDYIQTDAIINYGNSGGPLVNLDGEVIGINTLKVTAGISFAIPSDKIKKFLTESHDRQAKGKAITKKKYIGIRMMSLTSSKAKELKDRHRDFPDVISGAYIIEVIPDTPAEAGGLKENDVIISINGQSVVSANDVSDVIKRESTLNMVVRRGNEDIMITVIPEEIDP
# SIAE inh = human SIAE inhibition, primary screen; Q9HAT2; SIAE FP-Rh probe binding, fluorescence polarization; actives 0.69% (n = 370,000); inhibition, % at 9.66 µM;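 active = inhibition above a cutoff: mean of compounds within the control limits plus 3 SD of those, cut at about 17% in these data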;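 also: 0% = plate median of compound wells and 100% = probe without SIAE protein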
# mABHD4 FP = ABHD4 (mouse) inhibition, primary FP screen; Q8VD66; purified mABHD4, FP-Rh probe fluorescence polarization; inhibition, % at 8.92 µM; actives 0.54% (n = 370,000); AID 720543;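 active = inhibition exceeding the mean over every tested compound plus 3 SD, cut at about 30% in these data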;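 also: 0% = plate median of compound wells and 100% = S159A mutant with DMSO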
#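 Assay system: wild-type mouse ABHD4 protein; compound: single nominal dose of 8.92 µM, 0.89% DMSO final; schedule: 45 min + 60 min at 25 °C; measured by: FP readout, ex 525 nm / em 598 nm; evaluation: % inhibition of FP-Rh probe binding versus controls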
# PRMT1 inh = PRMT1 (human) inhibition, primary screen; Q99873; AID 652257; actives 1.3% (n = 370,000); inhibition, % at 2.79 µM; recombinant PRMT1, activity-based probe fluorescence polarization;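 active = inhibition above about 21% made by adding two undisclosed values, limit read from the data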
# PRMT1 confirm = confirmation of human PRMT1 inhibitors; shares compounds with PRMT1 inh; recombinant His-PRMT1, activity-based probe fluorescence polarization; inhibition, % at 2.79 µM; actives 42% (n = 3,300); AID 687036;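 active = mean inhibition across replicates above the hit cutoff derived for the earlier primary screen, cut at about 22% in these data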
# ABHD4 confirm = ABHD4 (mouse) inhibition, FP confirmation. purified mABHD4, FP-Rh probe fluorescence polarization. shares compounds with mABHD4 FP. AID 720658. actives 55% (n = 1,800). inhibition, % at 8.92 µM;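 active = mean inhibition across replicates above the hit cutoff set in the primary screen, cut at about 30% in these data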;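 also: 0% = wild-type ABHD4 with DMSO and 100% = catalytically dead S159A mutant with DMSO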
# SIAE inh conf = human SIAE inhibition, confirmation; AID 1117263; inhibition, % at 9.66 µM; SIAE FP-Rh activity-based probe, fluorescence polarization; shares compounds with SIAE inh; actives 13% (n = 2,300);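 active = mean inhibition of the replicates above the hit cutoff set in the primary screen, cut at about 17% in these data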;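 also: 0% = SIAE with DMSO and probe and 100% = probe without SIAE; inhibitors lower polarization as more probe stays unbound to SIAE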
# * hit, by the source's call; i = inactive; nt = no result given.
SMILES,JMJD2C inh,HTRA1 inhibitor,SIAE inh,mABHD4 FP,PRMT1 inh,PRMT1 confirm,SIAE inh conf,others
C[C@H]1[C@@H](OC(=O)NCc2cccc(C(F)(F)F)c2)CC[C@@]23CCCN2C(=O)CCC[C@@H]13,nt,nt,3,-1,-6,nt,nt,
Cc1ccc(-c2nc3ccc(Br)cn3c2Cc2cccc(F)c2)cc1,nt,nt,-1,-19,4,nt,nt,
COC(=O)C(Cc1c[nH]c2ccccc12)NC(=O)CNC(C)=O (stereo unspecified),23,2,0,-3,-1,nt,nt,
Cc1ccc([C@@H]2C3COCC=C3C(C#N)=C(N)C2(C#N)C#N)o1 (stereo partly specified),10,25,18*,27,28*,6,3,
CC1(C)OC(=O)C2=C(CC(CCc3ccccc3)OC2CCc2ccccc2)O1 (stereo unspecified),nt,nt,-1,2,-3,nt,nt,
COc1ccc(Oc2cccc3c2S(=O)(=O)N(C2CC2)C[C@@H](COCc2ccccc2)O3)cc1,nt,nt,-5,-12,0,nt,nt,
COC(=O)[C@H](C(C)C)N(CCCc1cn(CC2CCCCC2)nn1)S(=O)(=O)c1ccccc1Br,nt,nt,-6,2,3,nt,nt,
Cc1ccc(-c2nc3nc4ccccc4nc3n2Cc2ccco2)cc1,6,-10,-4,-8,2,nt,nt,
Clc1cccc(CN2CCN(c3ncc(Cc4ccccc4)cn3)CC2)c1Cl,nt,nt,1,-3,1,nt,nt,
CCCCCCn1c(=O)[nH]c2nc3cc(N)ccc3nc2c1=O,31,nt,18*,50*,124*,104*,12,ABHD4 confirm=40*
O=C1CCC(=O)c2ccc3c4c(ccc1c24)CC3,nt,1,19*,28,27*,6,-6,
CN(C)C(=O)c1cccc(-c2cnc3c(NC=O)cc(-c4ccccc4N(C)C)cn23)c1,nt,nt,29*,74*,137*,29*,2,ABHD4 confirm=71*
CN(C)c1ccc(C=Cc2nccc3ccccc23)cc1,nt,nt,131*,112*,139*,61*,20*,ABHD4 confirm=85*
CCCCCCCCSC1=CC(=O)C(OC)=C(OC)C1=O,nt,-8,21*,39*,39*,88*,6,ABHD4 confirm=52*
CC(=O)[C@@]1(O)Cc2c(O)c3c(c(O)c2[C@H](O[C@H]2C[C@H](N)[C@H](O)[C@H](C)O2)C1)C(=O)c1ccccc1C3=O,nt,nt,81*,101*,169*,153*,81*,
O=C(O)CCCN1C(=O)/C(=C\c2ccco2)SC1=S,-13,13,4,31*,28*,17,nt,ABHD4 confirm=11
O=C1C2C3C=CC(C3=C3CCCCC3)C2C(=O)N1c1ccccc1 (stereo unspecified),-1,-3,19*,1,43*,2,2,
CC(=O)N1c2ccc(S(=O)(=O)NCCc3ccc(Cl)cc3)cc2CC1C (stereo unspecified),1,-5,-7,-8,-9,nt,nt,
Cc1cccc(C=Nc2ccc3c4c(cccc24)CC3)c1O,-4,11,21*,34*,36*,4,7,ABHD4 confirm=11
Cc1ccc2c(c1)-c1c(cnn1CC(=O)NCCc1ccc(O)cc1)CO2,nt,nt,1,3,-1,nt,nt,
CCCN1C(=O)c2cccc3c(N4CCCCC4)ccc(c23)C1=O,0,-4,20*,11,84*,51*,7,
O=C(N/N=C/C=C\c1ccco1)c1cccnc1,-2,6,13,2,8,nt,nt,
Nc1cccc2cc(S(=O)(=O)O)ccc12,nt,14,20*,64*,34*,17,2,
O=S(=O)(/N=S1\CC=CCN1S(=O)(=O)c1ccccc1)c1ccccc1 (stereo unspecified),nt,-4,20*,-4,41*,78*,2,
CCCCNc1ccc2c3c(cccc13)C(=O)N(CCCC)C2=O,-23,19,19*,52*,155*,133*,18*,ABHD4 confirm=68*
SMILES,JMJD2C inh,HTRA1 inhibitor,SIAE inh,mABHD4 FP,PRMT1 inh,PRMT1 confirm,SIAE inh conf,others
CC(C)c1nnc(NC(=O)c2nc(S(=O)(=O)Cc3ccccc3F)ncc2Cl)s1,-8,nt,2,2,7,nt,nt,
CCC(=O)/C=C1\Sc2ccc(OC)cc2N1CCO,-1,-1,0,1,5,nt,nt,
CCCCCC(=O)NC1CCCCN(Cc2ccc(Cl)cc2)C1=O (stereo unspecified),nt,nt,0,-1,0,nt,nt,
Cc1ccc(/C=C2\C(=O)NC(=O)N2C)o1,-11,-1,19*,2,36*,37*,0,
NC(=O)c1ccc(NCCc2ccccc2)c([N+](=O)[O-])c1,3,-8,-5,3,-3,nt,nt,
O=c1[nH]c(=O)n(Cc2ccccc2)c2nc(-c3ccco3)cc(C(F)(F)F)c12,4,4,1,13,1,nt,nt,
Cc1cc(C)n2c(Nc3ccc4c(c3)OCCO4)c(-c3ccc(C)o3)nc2n1,0,3,17*,17,31*,3,4,
c1ccc(-n2cnnc2SCc2cn3ccsc3n2)cc1,1,1,0,-3,2,nt,nt,
COc1ccc2c(c1OC)C(=O)N1c3ccccc3N=C(c3ccc([N+](=O)[O-])cc3)CC21 (stereo unspecified),8,-1,21*,3,32*,7,2,
C/C(=N\Nc1cccc(C(=O)O)c1)c1ccc(Cl)s1,-9,-3,-6,40*,42*,10,nt,ABHD4 confirm=45*
COc1ccc(CCN2CCC(Nc3nc4ccccc4n3Cc3ccc(F)cc3)CC2)cc1,-23,5,1,8,-4,nt,nt,
COc1ccc(S[C@]2(C(=O)N3CCN(C(C)=O)CC3)CC(=O)N(C(=O)c3ccccc3)[C@@H]2c2ccc(OC)cc2)cc1,nt,nt,18*,-3,83*,82*,-1,
CC(C)CCOc1ccc(C(CC(N)=O)C(=O)O)cc1 (stereo unspecified),-2,2,-7,3,1,nt,nt,
O=C1/C(=C/c2ccco2)SC(=S)N1CC1CCCO1 (stereo unspecified),9,nt,9,32*,35*,6,nt,ABHD4 confirm=5
COc1cc2cc(C(=O)N/N=C/c3ccc(F)cc3)[nH]c2cc1OC,-2,14,4,16,-6,nt,nt,
CC(=O)c1c(C)[nH]c(C(=O)OCC(=O)NCc2ccc(Cl)cc2)c1C,-6,-29,24*,13,168*,-2,-7,
O=C1/C(=C/c2cccnc2)SC(=S)N1CC1CCCO1 (stereo unspecified),0,6,8,-23,0,nt,nt,
